GPR7 antag: antagonists of human GPR7 (neuropeptides B/W receptor 1); P48145; inhibition, % at 4.4 µM; AID 1861; 1.1% of 290,000 active; GPR7-expressing cells, fluorescence antagonist assay; in the data active = inhibition above about 16%, passing the limit was not always enough;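 note: cells stimulated with the agonist NPW; 0% = agonist with vehicle and 100% = vehicle without agonist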
T cell modulator: T cell immune modulation candidate; 2C CD8+ T cell-vesicle binding, flow cytometry; hits give low values; response (vesicle binding), % at 7 µM; 0.068% of 330,000 active;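 active = response, share of CD8 T cells binding vesicles, and their 90th percentile fluorescence all below set limits, cut at about 80% in these data, passing the limit was not always enough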;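 note: values below 100% mean blocked vesicle binding to the CD8+ T cells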
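Benchmarks: naked versus QL9-loaded vesicles / Assay system: purified 2C TCR transgenic mouse naive CD8+ T cells / Technique: high-throughput flow cytometry with anti-B7-1 and anti-CD8 staining / Timing: Cell–vesicle co-incubation 1.5 h at 37 °C, staining 20 min on ice / Read-out: percent CD8+ FL2 mean versus row control / Probe or stimulus: QL9-loaded Drosophila micro-vesicles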
DSG3 Ab inh: blocks pemphigus antibody binding to human desmoglein-3. P32926. DSG3-coupled beads, scFv-anti-DSG3-GFP binding, flow cytometry; hits give low values. binding (percent of control), % at 10 µM. 0.48% of 310,000 active. AID 588358;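 active = binding more than 3 SD below its plate's average and above zero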;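 note: hits lower antibody fragment binding to DSG3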
CHT block: inhibitors of human choline transporter CHT; Q9GZV3; CHT-expressing cells, membrane potential dye, choline response; hits give low values; B-score at 10 µM; 0.86% of 310,000 active;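 active = B-score over 3 SD under the library average, and starting fluorescence ratio not unusually high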;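 note: choline stimulus applied at its EC90 after an EC20 pre-addition; B-score computed on integrated fluorescence ratio after choline addition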
Target sequence (Q9GZV3 whole entry, looked up): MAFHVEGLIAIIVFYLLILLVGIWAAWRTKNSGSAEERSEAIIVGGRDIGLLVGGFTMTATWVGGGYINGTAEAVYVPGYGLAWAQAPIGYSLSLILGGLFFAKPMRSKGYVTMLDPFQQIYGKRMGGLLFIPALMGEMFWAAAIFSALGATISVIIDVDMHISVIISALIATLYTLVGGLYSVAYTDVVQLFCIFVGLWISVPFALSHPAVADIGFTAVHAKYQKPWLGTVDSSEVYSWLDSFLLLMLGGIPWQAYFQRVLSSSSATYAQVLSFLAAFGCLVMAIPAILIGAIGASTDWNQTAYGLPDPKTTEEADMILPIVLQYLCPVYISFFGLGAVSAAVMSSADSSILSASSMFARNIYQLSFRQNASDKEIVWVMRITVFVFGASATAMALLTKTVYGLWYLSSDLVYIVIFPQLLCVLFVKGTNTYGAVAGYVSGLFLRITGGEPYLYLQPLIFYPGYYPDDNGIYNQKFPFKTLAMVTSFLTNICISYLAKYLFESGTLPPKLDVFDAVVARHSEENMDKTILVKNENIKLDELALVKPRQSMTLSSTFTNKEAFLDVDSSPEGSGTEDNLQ
CHT PAM: allosteric activators of human choline transporter CHT; CHT-expressing cells, membrane potential dye, choline EC20; hits give high values; LV-AA mutant CHT in HEK293 cells; B-score at 10 µM; 0.49% of 310,000 active;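 active = initial fluorescence not abnormally high and integrated response B-score, plate-corrected, over 3 SD above library mean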
pCIP destab: lowers stability of the mouse p/CIP coactivator protein; Q05BA5; F442A p/CIP-EGFP cells, EGFP fluorescence, 16 h; decrease of EGFP signal, % at 10 µM; 0.01% of 290,000 active;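 active = EGFP signal decrease of at least 30% at 10 µM or well 3 SD below plate mean, unless failing retest; inactive = the rest, including hits failing retest or dose response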
The depositor's hits bear a star; i = inactive; nt = not tested or not shown. Hits are enriched below; roughly 2.3% of the tested compounds scored in any of these assays.

SMILES	GPR7 antag	T cell modulator	DSG3 Ab inh	CHT block	CHT PAM	pCIP destab
CN1OC[C@@H]2CN(Cc3cc(Cl)cc(Cl)c3)[C@H](c3cccc(-c4ccccc4)c3)C[C@@H]21	nt	nt	100	nt	nt	nt
Cc1ccc(S(=O)(=O)N2CCOCC2)cc1NC(=O)CN(C)CC(=O)Nc1cccc(F)c1	nt	nt	98	nt	nt	nt
C[C@@H]1CN([C@@H](C)CO)C(=O)CCCn2cc(nn2)CO[C@H]1CN(C)C(=O)c1cc(-c2ccccc2)on1	nt	nt	105	nt	nt	nt
Cc1ccc(S(=O)(=O)N[C@H](C(=O)NC2CCC(C)CC2)C(C)C)cc1 (some centres undefined)	nt	368	nt	nt	nt	nt
Cc1nn(C)cc1C(C(=O)NC1CCCCC1)N(C(=O)Cc1cccs1)c1ccc(F)cc1 (centres undefined)	-6	291	-2.6*	i	i	16
CNC(=S)N/N=C/c1c(C)nn(-c2cccc(Cl)c2)c1Cl	-6	369	27*	i	i	-16
O=S(=O)(/C(=C/c1ccc(C(F)(F)F)cc1)c1nc2ccccc2[nH]1)c1ccccc1	26*	369	91	i	i	-11
Cc1cc(OC(F)F)ccc1NC(=O)Nc1ccc([N+](=O)[O-])cc1	41*	256	99	i	i	-8
Cn1cccc1CN1CCC[C@]2(N[C@H](c3ccccc3)[C@@H]3C(=O)N(Cc4ccccc4)C(=O)[C@@H]32)C1=O	nt	nt	95	nt	nt	nt
Cc1ccc(NC(=O)COC(=O)CCc2c[nH]c3ccccc23)c(C)c1	nt	0.0*	100	nt	nt	nt
CCNc1ccc2noc3c2c1C(=O)c1ccccc1-3	-4	535	30*	i	i	-33
O=C(O)CSc1nc2sc3c(c2c(=O)n1-c1ccccc1)CCC3	-9	320	95	i	i	-6
Cn1cc(/C=N/NC(=O)c2cccc([N+](=O)[O-])c2)c2ccccc21	4	239	25*	i	i	12
CCOc1ccc2noc3c2c1C(=O)c1ccccc1-3	-3	704	122	i	i	10
Cc1ccc(C)c(N(CC(=O)N/N=C/c2ccc(-c3ccc([N+](=O)[O-])cc3)o2)S(=O)(=O)c2ccccc2)c1	-9	46	85*	i	i	-20
COc1ccc(/C=N\NC(=O)c2cc(O)c(O)c(O)c2)cc1COc1ccc(C(=O)OCC(C)C)cc1	26	4	84	i	i	8
Cc1ccc2c(=O)n3c(nc2c1)C(Cc1ccccc1)NC(=O)c1cc(Cl)ccc1-3 (centres undefined)	nt	0.0*	nt	nt	nt	nt
COc1cc(/C=C2/SC(=S)N(Cc3ccccc3)C2=O)cc(Cl)c1O	89*	493	150	i	i	-660
CC1CCN(S(=O)(=O)c2ccc(N=NC3=C(O)CC(C)(C)CC3=O)cc2)CC1	-4	305	7.6*	i	i	-16
Cc1ccc(S(=O)(=O)N2C[C@H]3n4c(=O)ccc(=O)n4C[C@H](OC(=O)Nc4c(C)noc4C)[C@@]3(O)C2)cc1	nt	nt	92*	nt	nt	nt
O=c1[nH]cc(COCC(F)CCl)c(=O)[nH]1 (centres undefined)	0	225	72*	i	i	-7
O=C(NCCc1ccc(F)cc1)C1CCC(=O)N(CC2CCCCC2)C1 (centres undefined)	nt	nt	100	nt	nt	nt
COc1ccc(NC(=O)Cc2ccccc2)cn1	-4	86	105	i	i	-12
COCCNc1c2c(nc3c(-c4ccccc4)c(C)nn13)CCC2	-16	689	109	i	i	-9
COc1ccc(N2CCN(C(=O)COCc3cc(-c4ccc5c(c4)OCO5)on3)CC2)cc1	-3	254	71*	i	i	6
SMILES	GPR7 antag	T cell modulator	DSG3 Ab inh	CHT block	CHT PAM	pCIP destab
Cc1ccc(-c2n[nH]c(=S)n2-c2ccccc2)cc1	-10	81*	106	i	i	6
COc1ccc(C(=O)C(C)OC(=O)C2CC3CCCC(C2)C3=O)cc1 (centres undefined)	nt	nt	106	nt	nt	nt
Cc1cc(=O)oc2cc(OCC(=O)Nc3ccc(S(=O)(=O)N(C)C)cc3)ccc12	-7	95	71*	i	i	-4
CCOc1ccc(N=Cc2ccc([N+](=O)[O-])cc2)c(O)c1	nt	nt	102	nt	nt	nt
O=C1C2C3C=CC(O3)C2C(=O)N1N=Cc1ccc2c(c1)OCO2 (centres undefined)	nt	nt	113	nt	nt	nt
Cc1ccc(S(=O)(=O)NCc2ccccc2)cc1C(=O)N1CCN(S(=O)(=O)c2ccccc2F)CC1	nt	nt	103	nt	nt	nt
COc1ccc(-n2sc3ccccc3c2=O)cc1	nt	nt	74*	nt	nt	nt
CCOC(=O)c1cc(-c2nnc(-c3ccc(Cl)cc3)o2)c(C)nc1C	-15	423	119	i	i	0
O=C(NC1CC1)c1ccc(NC(=O)C2CCCCC2)cc1	nt	nt	104	nt	nt	nt
N#Cc1c2ncn(CC(=O)c3ccc(Br)cc3)c(=O)c2c2n1CCC2	2	171	30*	i	i	-6
CC(C)C[C@H](NC(=O)N1CCn2c1nc1ccccc12)C(=O)N[C@@H](Cc1ccccc1)C(=O)O	2	521	97	i	i	-4
O=C(Nc1ccccc1)Nc1ccc(F)c([N+](=O)[O-])c1	33*	570	125	i	i	-6
CN(C)CCN(C(=O)c1ccc2c(c1)CCCC2)c1nc2c(F)cccc2s1	-4	475	105	i	i	-10
Cc1cccc(NC(=O)c2nc[nH]c2C(=O)N[C@H](C)CO)c1	nt	nt	106	nt	nt	nt
COc1ccccc1N(C)S(=O)(=O)c1ccc(C(=O)N(C)Cc2ccc(OC(F)F)cc2)cc1	nt	nt	101	nt	nt	nt
CC(Nc1nc(-c2ccc(F)cc2)cs1)c1nc2cc(Cl)c(Cl)cc2n1CCCO (centres undefined)	nt	106	87*	i	i	nt
O=C(O)c1ccc(N/N=C/C=C/c2ccccc2[N+](=O)[O-])cc1	19*	232	88	i	i	-7
COCCn1nnnc1C(c1ccc(OC)cc1OC)N1CCN(c2ccccc2F)CC1 (centres undefined)	21*	113	nt	i	i	10
CSc1ccc(CNC(=O)Cc2ccc(NC(=O)C3=C(C)OCCS3)cc2)cc1	-4	118	54*	i	i	8
O=C(NCCc1nc2ccc(Cl)cc2[nH]1)C1CCC(=O)N(Cc2cccc(F)c2)C1 (centres undefined)	-16	67*	nt	i	i	-20
Cc1ccc(S(=O)(=O)N2C[C@@H](C)[C@]3(C2)[C@H](O)[C@H](OC(=O)Nc2cccs2)C[C@H]2C(=O)N(c4ccccc4)C(=O)[C@H]23)cc1	nt	nt	113	nt	nt	nt
Cc1ccc(S(=O)(=O)N(C)C[C@H]2Oc3ncc(-c4ccccc4)cc3C(=O)N([C@@H](C)CO)C[C@@H]2C)cc1	nt	nt	106	nt	nt	nt
CC(C)[C@H](NC(=O)c1ccc(Cl)cc1Cl)C(=O)OCc1nc2ccsc2c(=O)[nH]1	nt	nt	103	nt	nt	nt
C=CCc1cccc(/C=N/NC(=O)c2ccccc2OC)c1O	19*	200	93	i	i	3

Bioassay records as filed in PubChem BioAssay.
